Laboratory results published in ChEMBL document CHEMBL2146382, “Cytotoxic and antineoplastic activity of timosaponin A-III for human colon cancer cells” (J Nat Prod, 2011).
Active and inactive are the calls of the source. The rule behind the calls is not given here.

Columns and labels:
HCT-15 [1] = test: Cell cycle arrest in human HCT15 cells assessed as accumulation at G2/M phase at 20 uM after 12 hrs using propidium-iodide staining by flow-cytometry (reference value: 15.7 %); assay type: functional
HCT-15 [2] = test: Cell cycle arrest in human HCT15 cells assessed as accumulation at G2/M phase at 10 uM after 12 hrs using propidium-iodide staining by flow-cytometry (reference value: 15.7 %); assay type: functional
SW480 = test: Growth inhibition of human SW480 cells; assay type: functional, cell-based
Summary of the method: (§1)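 SRB assay: cells at 5 × 10^4 cells/mL were exposed to a concentration series for 3 days, fixed with 10% TCA and stained with sulforhodamine B. Survival was expressed as % of solvent-treated control and IC50 taken by nonlinear regression of % survival versus concentration. Media held 10% heat-inactivated FBS plus antibiotics: RPMI (HCT-15, HCT 116, HT-29), RPMI with 25 mM HEPES (SW480, SW620), DMEM (MRC-5, Hs68). Cultures were kept at 37 C, 5% CO2.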

HCT-15 [3] = test: Cell cycle arrest in human HCT15 cells assessed as accumulation at S phase at 10 uM after 12 hrs using propidium-iodide staining by flow-cytometry (reference value: 34.7 %); assay type: functional
HCT-15 [4] = test: Cell cycle arrest in human HCT15 cells assessed as accumulation at sub-G1 phase at 10 uM after 12 hrs using propidium-iodide staining by flow-cytometry (reference value: 5.2 %); assay type: functional
HCT-15 [5] = test: Cell cycle arrest in human HCT15 cells assessed as accumulation at G2/M phase at 20 uM after 24 hrs using propidium-iodide staining by flow-cytometry (reference value: 22.4 %); assay type: functional
Hs68 = test: Growth inhibition of human HS68 cells; assay type: cell-based; summary of the method: as §1
HCT-15 [6] = test: Cytotoxicity against human HCT15 cells assessed as dead cells up to 20 uM after 12 to 24 hrs by phase contrast microscopy; assay type: functional, cell-based
Summary of the method: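 HCT-15 cells treated with 0–20 μM for 12 and 24 h, vehicle-treated controls; morphology examined and photographed under phase-contrast microscope.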

HCT-15 [7] = test: Cell cycle arrest in human HCT15 cells assessed as accumulation at sub-G1 phase at 5 uM after 12 hrs using propidium-iodide staining by flow-cytometry (reference value: 5.2 %); assay type: functional
HCT-15 [8] = test: Induction of apoptosis in human HCT15 cells assessed as suppression of procaspase-8 expression at 5 to 20 uM after 12 to 24 hrs by Western blot analysis; assay type: functional, cell-based
Summary of the method: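 HCT-15 cells (RPMI, 10% heat-inactivated FBS, antibiotics-antimycotics, 37 C, 5% CO2) exposed to compound. Cells lysed, protein measured by BCA, 30-50 μg per lane resolved on 10% SDS-PAGE and electroblotted to PVDF. Membranes blocked 1 h in 5% nonfat milk/PBST, probed with primary antibodies overnight at 4 C, then HRP anti-mouse IgG 1:1500 for 3 h at room temperature. Detection by ECL; β-actin antibody available.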

HCT-15 [9] = test: Cell cycle arrest in human HCT15 cells assessed as accumulation at G0/G1 phase at 10 uM after 24 hrs using propidium-iodide staining by flow-cytometry (reference value: 37.0 %); assay type: functional
HCT-15 [10] = test: Cell cycle arrest at M phase in human HCT15 cells assessed as suppression of CDC2 Tyr-15 phosphorylation at 5 to 20 uM after 12 to 24 hrs by Western blot analysis; assay type: functional, cell-based
Summary of the method: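 HCT-15 cells in RPMI/10% FBS exposed to test compound at various concentrations; lysates quantified by BCA, 30–50 μg protein run on 10% SDS-PAGE, transferred to PVDF, blocked 1 h in 5% milk/PBST, primary antibodies overnight at 4 °C, HRP anti-mouse IgG 1:1500 for 3 h at room temperature, ECL detection.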

HCT-15 [11] = test: Cell cycle arrest in human HCT15 cells assessed as accumulation at S phase at 10 uM after 24 hrs using propidium-iodide staining by flow-cytometry (reference value: 34.1 %); assay type: functional
HCT-15 [12] = test: Antineoplastic activity against human HCT15 cells xenografted nude in BALB/c mouse assessed as inhibition of rate of tumor size at 2 mg/kg, ip 3 times a week for 4 weeks relative to control; assay type: functional; conditions: HCT-15, ip, 672 h, route intraperitoneal
Summary of the method: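 HCT-15 cells (2 × 10^6 in 200 μL medium) implanted subcutaneously in flanks of BALB/c-nu (nu/nu) mice; dosing began at ca. 80 mm3 tumours; groups of five, randomized. 2 or 5 mg/kg given ip three times weekly in ethanol–cremophor–H2O (0.5:0.5:99), vehicle controls; caliper volume (3.14·L·W·H/6) three times weekly for 30 days; Ki-67 immunohistochemistry on tumour sections (1:250, 4 °C overnight, DAB, hematoxylin counterstain).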

[13] = Growth inhibition of human […] cells; assay type: cell-based; summary of the method: as §1

`C[C@H]1CC[C@@]2(OC1)O[C@H]1C[C@H]3[C@@H]4CC[C@@H]5C[C@@H](O[C@@H]6O[C@H](CO)[C@H](O)[C@H](O)[C@H]6O[C@@H]6O[C@H](CO)[C@@H](O)[C@H](O)[C@H]6O)CC[C@]5(C)[C@H]4CC[C@]3(C)[C@H]1[C@@H]2C` [TIMOSAPONIN AIII] showed an Activity (HCT-15 [1]) of 41.8%, an Activity (HCT-15 [2]) of 24.2% and an IC50 (SW480) of 13.1 µM. For the same molecule, the Activity (HCT-15 [3]) was 18.4%, the Activity (HCT-15 [4]) was 14.2% and the Activity (HCT-15 [5]) was 0%. The IC50 (Hs68) was over 50 µM, the Activity (HCT-15 [6]) was “Active” and the Activity (HCT-15 [7]) was 4.8%. The Activity (HCT-15 [8]) was “Active”, the Activity (HCT-15 [9]) was 47.9% and the Activity (HCT-15 [10]) was “Active”. For the same molecule, the Activity (HCT-15 [11]) was 15.3%, the inhibition in vivo at 2 mg/kg (HCT-15 [12]) was 8.3% and the IC50 [13] was over 50 µM.
